Reference: ChEMBL document CHEMBL1147976 (Eur J Med Chem, 2007)

How the values were obtained:
Leishmania infantum [1] = experiment: Antipromastigote activity against Leishmania infantum; assay type: functional, organism-based
Procedure, shortened: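 L. infantum MHOM/FR/78/LEM75 late log-phase promastigotes in phenol-red-free RPMI with 12% foetal calf serum and 10% Alamar Blue. Concentration range added to duplicate cultures, final DMSO below 5%. Incubated 48 h at 25 C. Alamar Blue reduction read by absorbance at 570 and 630 nm. IC50 = concentration giving 50% reduction of Alamar Blue versus control.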

THP-1 = experiment: Cytotoxicity against human THP1 cells; assay type: cell-based
Procedure, shortened: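 Late log-phase human monocytes in RPMI with 10% Alamar Blue and 10% foetal calf serum. Concentration range in duplicate cultures, final DMSO below 5%. Incubated 72 h at 37 C, 5% CO2. Alamar Blue reduction measured as absorbance at 570 and 630 nm. IC50 based on reduction relative to control culture.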

[2] = Binding affinity to DNA by DNA-methyl green bioassay; parameters: species or system Homo sapiens
Procedure, shortened: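 Absorbance at 630 nm read at start and after 24 h dark at room temperature. Readings corrected for initial value, normalized to untreated complex. IC50 = 50% drop in DNA-related absorbance.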

[3] = Toxicity in human macrophages; assay type: cell-based; details: macrophage
Leishmania infantum [4] = experiment: Antiamastigote activity against Leishmania infantum; assay type: functional, organism-based

SMILES | IC50 (Leishmania infantum [1]) [µM] | IC50 (THP-1) [µM] | IC50 [2] [µM] | Activity [3] | IC50 (Leishmania infantum [4]) [µM]
CC(=O)Nc1ccc2cc3ccc(N)cc3nc2c1 | 90.8 | 4.7 | 59.1 | Toxic | –
CCCC(=O)Nc1ccc2cc3ccc(NC(=O)CCC)cc3nc2c1 | 46.7 | 18.9 | 102 | – | 12.8
COc1ccc(C(=O)Nc2ccc3cc4ccc(NC(=O)c5ccc(OC)c(OC)c5)cc4nc3c2)cc1OC | 16.1 | 26.8 | > 250 | – | 0.8
CC(=O)Nc1ccc2cc3ccc(NC(=O)c4ccc(Cl)cc4)cc3nc2c1 | 11.5 | 1.9 | > 250 | – | 2.9
COc1ccc(C(=O)Nc2ccc3cc4ccc(NC(C)=O)cc4nc3c2)cc1 | 86.9 | 1.76 | > 250 | Toxic | –
O=C(Nc1ccc2cc3ccc(NC(=O)c4ccccc4)cc3nc2c1)c1ccccc1 | 4.31 | 110 | > 250 | – | 1.1
COc1ccc(C(=O)Nc2ccc3cc4ccc(NC(C)=O)cc4nc3c2)cc1OC | 203 | 2.1 | > 250 | – | 1.3
CC(=O)Nc1ccc2cc3ccc(NC(C)=O)cc3nc2c1 | 342 | 738 | > 250 | – | 4.5
O=C(Nc1ccc2cc3ccc(NC(=O)c4ccc(Cl)cc4)cc3nc2c1)c1ccc(Cl)cc1 | 0.11 | 2.49 | > 250 | – | 0.2
O=C(Nc1ccc2cc3ccc(NC(=O)c4ccc(F)cc4)cc3nc2c1)c1ccc(F)cc1 | 1.7 | 0.77 | > 250 | – | 0.03
COc1ccc(C(=O)Nc2ccc3cc4ccc(NC(=O)c5ccc(OC)cc5)cc4nc3c2)cc1 | 4.8 | 13.4 | > 250 | – | 1.1
CC(=O)Nc1ccc2cc3ccc(NC(=O)c4ccccc4)cc3nc2c1 | 186 | 5.4 | > 250 | Toxic | –
CC(=O)Nc1ccc2cc3ccc(NC(=O)c4ccc(F)cc4)cc3nc2c1 | 133 | 1.1 | > 250 | – | 0.67
CCC(=O)Nc1ccc2cc3ccc(NC(=O)CC)cc3nc2c1 | 160 | 23.2 | 171 | – | 7.7
C[C@@H]1[C@H](O)[C@@H](C)/C=C/C=C/C=C/C=C/C=C/C=C/C=C/[C@H](O[C@@H]2O[C@H](C)[C@@H](O)[C@H](N)[C@@H]2O)C[C@@H]2O[C@](O)(C[C@@H](O)C[C@@H](O)[C@H](O)CC[C@@H](O)C[C@@H](O)CC(=O)O[C@H]1C)C[C@H](O)[C@H]2C(=O)O [AMPHOTERICIN B] | 0.38 | 154 | – | – | 0.14
COc1cccc2c1C(=O)c1c(O)c3c(c(O)c1C2=O)C[C@@](O)(C(=O)CO)C[C@@H]3O[C@H]1C[C@H](N)[C@H](O)[C@H](C)O1 [DOXORUBICIN] | – | – | 1.38 | – | –
Nc1ccc2cc3ccc(N)cc3nc2c1 [PROFLAVINE] | 1.3 | 2.21 | > 250 | – | 0.12
